This is an account of results in ChEMBL document CHEMBL1671655, “Anidulafungin is fungicidal and exerts a variety of postantifungal effects against Candida albicans, C. glabrata, C. parapsilosis, and C. krusei isolates” (2009).

The MIC90 is the lowest concentration that inhibits either 90% of growth or 90% of the strains tested, depending on the study.

In brackets after ≈: the same amount, converted by molar mass. Activity calls are given as the source filed them. No cut-off for these calls is given here. Starred links: 1 amine or outer side, 2 acyl side, 3 side chain; linkers in the order of their positions; H or OH if unused. Positions of bridges follow the written chain, without caps; N, C: chain ends. Non-standard residues stand in square brackets, D forms with d. Residues, ends and D or L forms follow the SMILES beside them. *: point of attachment. pTerphenylCO(4''-OnC5H11) = CCCCCOc1ccc(-c2ccc(-c3ccc(C(=O)*)cc3)cc2)cc1; Orn(4R-OH,5R-OH) = O=C([C@H](C[C@@H](O)[C@@H](O)N[*:3])N[*:1])[*:2]; hTyr(3S-OH,4S-OH) = N[C@H](C(=O)O)[C@H](O)[C@@H](O)c1ccc(O)cc1; Pro(3S-OH,4S-Me) = C[C@H]1CN[C@H](C(=O)O)[C@H]1O; Hyp = O=C(O)[C@@H]1C[C@@H](O)CN1 Bounds are passed on as bounds.

Experiment [1] concerns Candida parapsilosis. The experiment is described as follows: Fungicidal activity against Candida parapsilosis isolate A assessed as log reduction in bacterial count at 16 times MIC after 48 hrs by time-kill analysis. Type of experiment: functional. The conditions noted are these: Lodderomyces parapsilosis. An outline of the steps:
(§1)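 Isolates subcultured twice on SDA, then suspended to 0.5 McFarland and diluted into RPMI 1640 (MOPS, pH 7.0) with or without anidulafungin, giving about 1 x 10^5 to 5 x 10^5 CFU/ml. Tubes were shaken at 35°C. Samples were taken at 0, 2, 4, 8, 12, 24 and 48 h, serially diluted 10-fold, plated on SDA, and CFU counted after 48 h at 35°C. Each isolate was run twice; mean values.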

For experiment [2], the system named is Candida parapsilosis. The experiment is described as follows: Fungicidal activity against Candida parapsilosis isolate A assessed as log reduction in bacterial count at 4 times MIC after 48 hrs by time-kill analysis. Type of experiment: functional. The note with it: Lodderomyces parapsilosis. An outline of the steps: as §1
The subject of experiment [3] is Nakaseomyces glabratus. The experiment is described as follows: Fungicidal activity against Candida glabrata isolate 1 assessed as log reduction in bacterial count at 4 times MIC after 48 hrs by time-kill analysis. Type of experiment: functional. The note with it: isolate 1, 48 h. An outline of the steps:
(§2)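 Isolates subcultured twice on SDA, suspended to 0.5 McFarland, giving ~1 x 10^5 to 5 x 10^5 CFU/ml in MOPS-buffered RPMI 1640 (pH 7.0) with or without drug at multiples of MIC (MIC by CLSI M27-A3). Tubes shaken at 35°C with continuous drug. Sampled at 0–48 h, diluted 10-fold and plated on SDA; CFU counted after 48 h at 35°C. Run twice per isolate; means.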

Experiment [4] has as its system Nakaseomyces glabratus. Description: Fungicidal activity against Candida glabrata isolate 2 assessed as log reduction in bacterial count at 4 times MIC after 48 hrs by time-kill analysis. Type of experiment: functional. The conditions noted are these: isolate 2, 48 h. The method in brief: as §2
Experiment [5] concerns Pichia kudriavzevii. The experiment is described as follows: Fungicidal activity against Candida krusei isolate ATCC 6258 assessed as log reduction in bacterial count at MIC after 48 hrs by time-kill analysis. The note with it: isolate ATCC 6258, 48 h. Type of experiment: functional. The method in brief: as §2
In experiment [6] the test system is Candida albicans. The experiment is described as follows: Fungicidal activity against Candida albicans isolate 2 assessed as log reduction in bacterial count at 16 times MIC after drug exposure for 1 hr followed by washout measured after 48 hrs in the absence of drug by PAFE study. Type of experiment: functional. The method in brief:
(§3)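 Starting inoculum ~1 x 10^5 to 5 x 10^5 CFU/ml in MOPS-buffered RPMI 1640 (pH 7.0) with drug at multiples of the CLSI M27-A3 MIC. After 1 h at 35°C, cells washed and centrifuged three times at 1,400 x g for 10 min, then resuspended in warm drug-free RPMI. Shaken at 35°C and plated on SDA at 0–48 h; CFU counted after 48 h. Run twice per isolate; means.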

The test system of experiment [7] is Candida parapsilosis. The experiment is described as follows: Fungicidal activity against Candida parapsilosis isolate A assessed as log reduction in bacterial count at MIC after drug exposure for 1 hr followed by washout measured after 48 hrs in the absence of drug by PAFE study. Type of experiment: functional. The note with it: Lodderomyces parapsilosis. The method in brief: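 Inoculum about 1 x 10^5 to 5 x 10^5 CFU/ml in RPMI 1640 (MOPS, pH 7.0) with drug, shaken at 35°C for 1 h. Cells were then washed and centrifuged at 1,400 x g for 10 min (3 cycles) and resuspended in warm drug-free RPMI. Samples plated on SDA at 0, 2, 4, 8, 12, 24 and 48 h; CFU counted after 48 h at 35°C. Run twice per isolate; means.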

The subject of experiment [8] is Nakaseomyces glabratus. The experiment is described as follows: Fungicidal activity against Candida glabrata isolate 1 assessed as log reduction in bacterial count at MIC after drug exposure for 1 hr followed by washout measured after 48 hrs in the absence of drug by PAFE study. The experiment is classed as functional. The method in brief: as §3
The subject of experiment [9] is Candida albicans. The experiment is described as follows: Antifungal activity against Candida albicans isolate 1 assessed as time period for bacterial growth inhibition at 4 times MIC after 1 hr drug exposure. The experiment is classed as functional. An outline of the steps:
(§4)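 Inoculum of about 1 x 10^5 to 5 x 10^5 CFU/ml in MOPS-buffered RPMI (pH 7.0), shaken at 35°C and exposed to drug for 1 h. Cells then washed and centrifuged three times and resuspended in drug-free warm RPMI. Samples plated on SDA at 0, 2, 4, 8, 12, 24 and 48 h, with CFU counted after 48 h at 35°C. Run twice per isolate; values are means.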

Experiment [10] concerns Nakaseomyces glabratus. The experiment is described as follows: Antifungal activity against Candida glabrata isolate 3 assessed as time period for bacterial growth inhibition at 4 times MIC after 1 hr drug exposure. The experiment is classed as functional. An outline of the steps:
as §4

The subject of experiment [11] is Pichia kudriavzevii. Description: Antifungal activity against Candida krusei isolate ATCC 6258 assessed as time period for bacterial growth inhibition at 4 times MIC after 1 hr drug exposure. Type of experiment: functional. The method in brief: as §4
Experiment [12] has as its system Candida albicans. The experiment is described as follows: Antifungal activity against Candida albicans by NCCLS M27A broth microdilution method. Type of experiment: functional. In general terms: In broth dilution the organism is exposed to a series of concentrations in liquid medium.
Experiment [13] deals with Candida parapsilosis. Description: Antifungal activity against Candida parapsilosis assessed as time period for bacterial regrowth inhibition after 1 hr drug exposure. The experiment is classed as functional.
Experiment [14] has as its system Candida albicans. Description: Increase in susceptibility to SDS in Candida albicans isolate 1 assessed as cell wall damage at 4 times MIC after 1 hr relative to control. The experiment is classed as functional, organism-based. The method in brief: (§5)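 Cells recovered 8 h after a 1-h drug exposure were grown in YPD with 1% glucose to exponential phase and adjusted to OD599 0.1. Undiluted culture and 10-fold serial dilutions were spotted onto YPD plates containing SDS (0.01 to 0.04%), then incubated 72 h at 30°C. Growth compared with unexposed control cells; triplicate.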

Experiment [15] deals with Candida albicans. Description: Increase in susceptibility to SDS in Candida albicans isolate 1 assessed as cell wall damage at 16 times MIC after 1 hr relative to control. Type of experiment: functional, organism-based. An outline of the steps: as §5
Experiment [16] concerns Candida albicans. The experiment is described as follows: Increase in susceptibility to SDS in Candida albicans ATCC 90028 assessed as cell wall damage at 16 times MIC after 1 hr relative to control. The experiment is classed as functional, organism-based. The method in brief:
as §5

Experiment [17] concerns Nakaseomyces glabratus. The experiment is described as follows: Increase in susceptibility to calcofluor white in Candida glabrata isolate 1 assessed as cell wall damage at MIC after 1 hr relative to control. Type of experiment: functional, organism-based. The method in brief:
(§6)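 Cells recovered 8 h after a 1-h drug exposure were grown to exponential phase in YPD with 1% glucose and adjusted to OD599 0.1. Undiluted and 10-fold serially diluted cultures were spotted onto YPD plates containing calcofluor white, then incubated at 30°C for 72 h. Growth compared with no-drug control cells; triplicate.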

For experiment [18], the system named is Candida albicans. Description: Increase in susceptibility to calcofluor white in Candida albicans isolate 1 assessed as cell wall damage at 4 times MIC after 1 hr relative to control. The experiment is classed as functional, organism-based. An outline of the steps:
as §6

Experiment [19] relates to Pichia kudriavzevii. The experiment is described as follows: Increase in susceptibility to calcofluor white in Candida krusei isolate ATCC 6258 assessed as cell wall damage at 4 times MIC after 1 hr relative to control. The experiment is classed as functional, organism-based. An outline of the steps:
as §6

The subject of experiment [20] is Candida albicans. Description: Increase in susceptibility to calcofluor white in Candida albicans isolate 1 assessed as cell wall damage at 16 times MIC after 1 hr relative to control. The experiment is classed as functional, organism-based. An outline of the steps: as §6
Experiment [21] relates to Candida parapsilosis. Description: Antifungal activity against Candida parapsilosis isolate A assessed as cell wall damage at MIC by Transmission electron microscopy. Type of experiment: functional, organism-based. An outline of the steps:
(§7)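 Cells recovered 8 h after a 1-h drug exposure were grown on SDA for 24 h at 35°C. Colonies fixed at 4°C in 0.1 M cacodylate (pH 7.2) with 2% glutaraldehyde and 2% paraformaldehyde, ethanol-dehydrated and embedded in Lowicryl K4M. Thin sections examined by transmission EM.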

Experiment [22] has as its system Nakaseomyces glabratus. Description: Antifungal activity against Candida glabrata isolate 1 assessed as cell wall damage at MIC by Transmission electron microscopy. Type of experiment: functional, organism-based. The method in brief: as §7
The subject of experiment [23] is Candida albicans. The experiment is described as follows: Antifungal activity against Candida albicans isolate 1 coincubated with mouse J774 macrophages assessed as macrophage induced bacterial cell killing at 4 times MIC (reference value: 14 +/- 8 %). Type of experiment: functional.
Experiment [24] has as its system Candida parapsilosis. Description: Antifungal activity against Candida parapsilosis isolate 1 coincubated with mouse J774 macrophages assessed as macrophage induced bacterial cell killing at 4 times MIC (reference value: 22 +/- 12 %). Type of experiment: functional.

`CCCCCOc1ccc(-c2ccc(-c3ccc(C(=O)N[C@H]4C[C@@H](O)[C@@H](O)NC(=O)[C@@H]5[C@@H](O)[C@@H](C)CN5C(=O)[C@H]([C@@H](C)O)NC(=O)[C@H]([C@H](O)[C@@H](O)c5ccc(O)cc5)NC(=O)[C@@H]5C[C@@H](O)CN5C(=O)[C@H]([C@@H](C)O)NC4=O)cc3)cc2)cc1` [ANIDULAFUNGIN] ({pTerphenylCO(4''-OnC5H11)}-[Orn(4R-OH,5R-OH)]T[Hyp][hTyr(3S-OH,4S-OH)]T[Pro(3S-OH,4S-Me)]; lactam 1-C): the log reduction came out at 3.42 log CFU/ml in the experiment on Candida parapsilosis [1]; 3.19 log CFU/ml in the experiment with Candida parapsilosis [2]; 2.77 log CFU/ml in the experiment on Nakaseomyces glabratus [3]; 1.87 log CFU/ml in the experiment on Nakaseomyces glabratus [4]; 2.21 log CFU/ml in the experiment on Pichia kudriavzevii [5]; 1.55 with Candida albicans [6]. In addition, the log reduction in the experiment on Candida parapsilosis [7] stood at 1.41; in the experiment with Nakaseomyces glabratus [8], 0.89. For the same compound, the Time in the experiment on Candida albicans [9] was 8 h; in the experiment with Nakaseomyces glabratus [10], 8 h; with Pichia kudriavzevii [11], 8 h; in the experiment with Candida parapsilosis [13], “>=12 hr”. The same compound gave an MIC90 against Candida albicans [12] of 0.06 µg/mL (≈ 0.0526 µM). In addition, the result with Candida albicans [14], in the experiment with Candida albicans [15], with Candida albicans [16], with Nakaseomyces glabratus [17], with Candida albicans [18] and in the experiment with Pichia kudriavzevii [19] was Active. The outcome with Candida albicans [20], in the experiment with Candida parapsilosis [21] and in the experiment with Nakaseomyces glabratus [22] was Active. For the same compound, the “inhibition (INH)” value is recorded as 37% with Candida albicans [23] and 27% with Candida parapsilosis [24].
